Columns and labels:
D(1A) dopamine receptor = D(1A) dopamine receptor (Rattus norvegicus, UniProt P18901); test: In vitro inhibitory concentration against radioligand [3H]SCH-23390 binding to Dopamine receptor D1 in rat striatal membrane; assay type: cell membranes, Striatum
Method in brief: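 Rat striatal membranes were incubated in 50 mM Tris-HCl pH 7.1 containing 10 μM pargyline, 120 mM NaCl, 5 mM KCl, 2 mM CaCl2, 1 mM MgCl2 and 0.1% ascorbic acid. [3H]SCH23390 0.4 nM final, 15 min at 37 °C; nonspecific binding with (-)-cis-flupentixol 10 μM. Filtered and counted; IC50 by curve analysis.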

[1] = target: T1, Serotonin 3 (5-HT3) receptor (Rattus norvegicus, UniProt P35563+Q9JJ16); test: In vitro inhibitory concentration against radioligand [3H]BRL-43694 binding to 5-hydroxytryptamine 3 receptor in rat cortical membrane; assay type: cell membranes
T1 sequence (P35563 whole entry): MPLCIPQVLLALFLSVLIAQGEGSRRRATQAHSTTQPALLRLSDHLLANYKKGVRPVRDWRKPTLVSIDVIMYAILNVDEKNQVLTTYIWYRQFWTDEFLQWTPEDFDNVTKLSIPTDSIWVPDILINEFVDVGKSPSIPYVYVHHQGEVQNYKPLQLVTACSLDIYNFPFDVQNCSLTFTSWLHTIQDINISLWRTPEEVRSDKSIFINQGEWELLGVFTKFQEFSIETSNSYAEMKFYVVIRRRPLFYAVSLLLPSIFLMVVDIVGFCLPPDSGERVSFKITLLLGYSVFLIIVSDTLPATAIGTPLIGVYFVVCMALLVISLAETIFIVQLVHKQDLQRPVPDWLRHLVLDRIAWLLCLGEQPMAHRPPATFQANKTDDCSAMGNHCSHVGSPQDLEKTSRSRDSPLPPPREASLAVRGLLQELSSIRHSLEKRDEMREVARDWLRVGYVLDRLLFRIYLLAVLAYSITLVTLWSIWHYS
T1 sequence (Q9JJ16 whole entry): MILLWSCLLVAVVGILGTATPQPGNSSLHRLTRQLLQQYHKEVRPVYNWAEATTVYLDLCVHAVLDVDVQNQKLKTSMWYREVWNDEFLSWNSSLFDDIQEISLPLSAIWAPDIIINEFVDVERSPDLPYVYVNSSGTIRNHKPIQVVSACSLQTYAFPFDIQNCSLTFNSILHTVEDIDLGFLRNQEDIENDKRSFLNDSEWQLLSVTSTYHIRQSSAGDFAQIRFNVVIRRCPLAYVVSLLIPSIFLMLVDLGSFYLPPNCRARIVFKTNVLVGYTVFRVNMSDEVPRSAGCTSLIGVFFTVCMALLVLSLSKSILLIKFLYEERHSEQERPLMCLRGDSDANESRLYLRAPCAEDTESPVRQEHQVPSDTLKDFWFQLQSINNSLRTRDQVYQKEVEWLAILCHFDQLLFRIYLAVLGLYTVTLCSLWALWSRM
Method in brief: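 Rat cortex was homogenized in 50 mM Hepes-HCl pH 7.5, then incubated in 50 mM Hepes-HCl pH 7.4 with 10 μM pargyline. [3H]-BRL43694 1 nM final, 30 min at 25 °C; nonspecific binding with GR38032 10 μM. Filtration through GF/B, liquid scintillation counting, IC50 from dose-inhibition curves.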

[2] = target: 5-hydroxytryptamine receptor 2A (Rattus norvegicus, UniProt P14842); test: In vitro inhibitory concentration against radioligand [3H]ketanserin binding to 5-hydroxytryptamine 2A receptor in rat cortical membrane; assay type: cell membranes
5-hydroxytryptamine receptor 2A, sequence (P14842 whole entry): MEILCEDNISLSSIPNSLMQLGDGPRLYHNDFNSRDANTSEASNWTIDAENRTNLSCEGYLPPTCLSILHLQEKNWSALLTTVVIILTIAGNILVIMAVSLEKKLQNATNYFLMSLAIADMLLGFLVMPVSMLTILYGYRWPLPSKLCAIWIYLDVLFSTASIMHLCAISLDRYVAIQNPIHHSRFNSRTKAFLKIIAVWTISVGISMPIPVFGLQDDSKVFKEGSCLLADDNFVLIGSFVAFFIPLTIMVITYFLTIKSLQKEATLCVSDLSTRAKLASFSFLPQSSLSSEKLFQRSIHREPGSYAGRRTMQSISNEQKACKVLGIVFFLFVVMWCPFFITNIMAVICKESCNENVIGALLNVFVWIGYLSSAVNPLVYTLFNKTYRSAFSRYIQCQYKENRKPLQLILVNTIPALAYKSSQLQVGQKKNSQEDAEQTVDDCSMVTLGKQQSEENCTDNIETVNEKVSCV
Method in brief: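 Cortex from male rats (~150 g) was washed in Tris-HCl pH 7.4 and incubated in 50 mM Tris-HCl pH 7.7. [3H]ketanserin 0.7 nM final, 15 min at 37 °C; nonspecific binding with methysergide. Filtration and scintillation counting; concentration inhibiting binding by 50% derived from dose-inhibition curves.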

D(2) dopamine receptor = D(2) dopamine receptor (Rattus norvegicus, UniProt P61169); test: In vitro inhibitory concentration against radioligand [3H]spiperone binding to Dopamine receptor D2 in rat striatal membrane; assay type: cell membranes, Striatum
Method in brief: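 Rat striatum was used, with incubation buffer 50 mM Tris-HCl pH 7.1 plus pargyline 10 μM, NaCl 120 mM, KCl 5 mM, CaCl2 2 mM, MgCl2 1 mM and 0.1% ascorbic acid. [3H]spiperone 0.2 nM final, 15 min at 37 °C; (-)sulpiride 100 μM defined nonspecific binding. GF/B filtration, scintillation counting, IC50 from fitted curves.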

[3] = target: T2, 5-hydroxytryptamine receptor 1A (Rattus norvegicus, UniProt P19327); test: In vitro inhibitory concentration against radioligand [3H]8-OH-DPAT binding to 5-hydroxytryptamine 1A receptor in rat hippocampal membrane.; assay type: cell membranes, Hippocampus
T2 sequence (P19327 whole entry): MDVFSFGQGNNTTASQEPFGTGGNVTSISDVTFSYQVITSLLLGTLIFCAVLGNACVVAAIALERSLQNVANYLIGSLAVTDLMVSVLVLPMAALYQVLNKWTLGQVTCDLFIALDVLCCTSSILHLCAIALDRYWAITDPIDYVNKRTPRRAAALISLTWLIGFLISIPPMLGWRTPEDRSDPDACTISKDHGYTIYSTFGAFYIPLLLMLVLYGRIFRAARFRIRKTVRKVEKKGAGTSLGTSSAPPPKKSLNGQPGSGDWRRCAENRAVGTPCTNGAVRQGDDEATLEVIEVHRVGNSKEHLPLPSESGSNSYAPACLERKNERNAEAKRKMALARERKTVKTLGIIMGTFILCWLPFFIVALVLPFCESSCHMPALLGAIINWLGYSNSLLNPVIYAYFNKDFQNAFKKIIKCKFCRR
Method in brief: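 Rat hippocampal membranes (male SD rats, ~150 g) were washed in 50 mM Tris-HCl pH 7.4, including 10 min at 37 °C. Incubation buffer contained 4 mM CaCl2 and 10 μM pargyline. Filtered onto GF/B and counted; 50% inhibitory concentration from fitted curves.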

IC50 (D(1A) dopamine receptor)	IC50 [1]	IC50 [2]	IC50 (D(2) dopamine receptor)	IC50 [3]	SMILES
800 nM	600 nM	300 nM	100 nM	0.8 nM	COc1ccccc1C1CCN(CCCSc2nc3sc(C)c(C)c3c(=O)n2N)CC1
600 nM	20 nM	1000 nM	2000 nM	6.8 nM	Cc1sc2nc(SCCCN3CCN(c4ncccn4)CC3)n(N)c(=O)c2c1C
400 nM	800 nM	300 nM	60 nM	0.3 nM	COc1ccccc1N1CCN(CCCSc2nc3sc(C)c(C)c3c(=O)n2N)CC1
